Measured values published in ChEMBL document CHEMBL3627597, “Synthesis of Fluorine-Containing Phosphodiesterase 10A (PDE10A) Inhibitors and the In Vivo Evaluation of F-18 Labeled PDE10A PET Tracers in Rodent and Nonhuman Primate” (J Med Chem, 2015).

Tests used:
Nucleic Acid [1] = assay: Ratio of drug level in striatum to cerebellum in cynomolgus monkey at 185 to 259 MBq, iv measured at 40 mins by micro PET image analysis; format: ADME, organism-based, Macaca fascicularis; conditions: in vivo
Summary of the method: (§1)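 Adult male cynomolgus macaques (~4–6 kg), three independent PET studies per tracer on a microPET Focus 220. Animals fasted 12 h and anesthetized with ketamine (10 mg/kg) plus glycopyrrolate (0.13 mg/kg) i.m. A 10 min positioning transmission scan and a 45 min attenuation transmission scan were run, then a 3 h dynamic emission scan after venous tracer injection. Regional TACs came from ROIs, expressed as SUV (body weight, injected dose).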

Bone [2] = assay: Biodistribution in Sprague-Dawley rat bone at 1.48 to 2.22 MBq, iv measured at 60 mins by gamma counting analysis; format: ADME, organism-based, Bone element; conditions: in vivo, 1 h
Summary of the method: (§2)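 Male Sprague-Dawley rats (250 - 400 g), tail-vein injection of 1.48 - 2.22 MBq radiotracer under 2.5% isoflurane in oxygen; n=4 per time point, euthanized at 5, 30 and 60 min p.i. Brain regions obtained by gross dissection; peripheral tissues collected. Samples weighed, gamma-counted against a diluted-injectate standard; %ID/g calculated.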

[3] = Metabolic stability in cynomolgus monkey plasma assessed as compound remaining at 185 to 259 MBq, iv measured at 30 mins by HPLC analysis; format: ADME, organism-based, Macaca fascicularis; conditions: read-out: Stability
Summary of the method: (§3)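 Arterial blood (~1.5 mL) drawn at 2, 15, 30, 60 and 90 min p.i. into heparinized syringes, then centrifuged to plasma. Plasma deproteinated with 2 parts ice-cold methanol. Extract run on C-18 HPLC, MeCN/0.1 M ammonium formate pH 4.5, 0.9 mL/min, UV 254 nm. 1-min fractions over 16 min were well-counted and decay-corrected; parent percentage taken from recovered activity.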

Bone [4] = assay: Biodistribution in Sprague-Dawley rat bone at 1.48 to 2.22 MBq, iv measured at 30 mins by gamma counting analysis; format: ADME, organism-based, Bone element; conditions: in vivo, 0.5 h; summary of the method: as §2
Nucleic Acid [5] = assay: Ratio of drug level in striatum to occipital in cynomolgus monkey at 185 to 259 MBq, iv measured at 70 mins by micro PET image analysis; format: ADME, organism-based, Macaca fascicularis; conditions: in vivo; summary of the method: as §1
Nucleic Acid [6] = assay: Ratio of drug level in striatum to hippocampus in cynomolgus monkey at 185 to 259 MBq, iv measured at 70 mins by micro PET image analysis; format: ADME, organism-based, Macaca fascicularis; conditions: in vivo; summary of the method: as §1
[7] = Metabolic stability in cynomolgus monkey plasma assessed as compound remaining at 185 to 259 MBq, iv measured at 90 mins by HPLC analysis; format: ADME, organism-based, Macaca fascicularis; conditions: read-out: Stability; summary of the method: as §3
Rattus norvegicus [8] = assay: Biodistribution in Sprague-Dawley rat fat tissue at 1.48 to 2.22 MBq, iv measured at 30 mins by gamma counting analysis; format: ADME, organism-based, Adipose tissue; conditions: in vivo, 0.5 h; summary of the method: as §2
Nucleic Acid [9] = assay: Ratio of drug level in striatum to temporal region in cynomolgus monkey at 185 to 259 MBq, iv measured at 70 mins by micro PET image analysis; format: ADME, organism-based, Macaca fascicularis; conditions: in vivo; summary of the method: as §1
Nucleic Acid [10] = assay: Ratio of drug level in striatum to cerebellum in cynomolgus monkey at 185 to 259 MBq, iv measured at 70 mins by micro PET image analysis; format: ADME, organism-based, Macaca fascicularis; conditions: in vivo; summary of the method: as §1
Nucleic Acid [11] = assay: Ratio of drug level in striatum to frontal in cynomolgus monkey at 185 to 259 MBq, iv measured at 70 mins by micro PET image analysis; format: ADME, organism-based, Macaca fascicularis; conditions: in vivo; summary of the method: as §1
Blood [12] = assay: Biodistribution in Sprague-Dawley rat blood at 1.48 to 2.22 MBq, iv measured at 30 mins by gamma counting analysis; format: ADME, organism-based; conditions: in vivo, 0.5 h; summary of the method: as §2
Nucleic Acid [13] = assay: Ratio of drug level in striatum to midbrain region in cynomolgus monkey at 185 to 259 MBq, iv measured at 70 mins by micro PET image analysis; format: ADME, organism-based, Macaca fascicularis, Brain; conditions: in vivo; summary of the method: as §1
Liver = assay: Biodistribution in Sprague-Dawley rat liver at 1.48 to 2.22 MBq, iv measured at 5 mins by gamma counting analysis; format: ADME, organism-based; conditions: in vivo; summary of the method: as §2
[14] = Ratio of drug level in striatum to cerebellum in Sprague-Dawley rat at 1.48 to 2.22 MBq, iv measured at 5 to 30 mins by gamma counting analysis; format: ADME, organism-based; conditions: in vivo
Summary of the method: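 Striatum, cerebellum and cortex obtained by gross dissection from Sprague-Dawley rats (250 - 400 g, n=4 per time point) after tail-vein injection of 1.48 - 2.22 MBq under isoflurane anesthesia. Tissues weighed and gamma-counted with an injectate standard to give %ID/g; ratios taken from striatal versus non-target uptake.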

Nucleic Acid [15] = assay: Ratio of drug level in striatum to frontal in cynomolgus monkey at 185 to 259 MBq, iv measured at 40 mins by micro PET image analysis; format: ADME, organism-based, Macaca fascicularis; conditions: in vivo; summary of the method: as §1
Nucleic Acid [16] = assay: Ratio of drug level in striatum to occipital in cynomolgus monkey at 185 to 259 MBq, iv measured at 40 mins by micro PET image analysis; format: ADME, organism-based, Macaca fascicularis; conditions: in vivo; summary of the method: as §1
Rattus norvegicus [17] = assay: Biodistribution in Sprague-Dawley rat fat tissue at 1.48 to 2.22 MBq, iv measured at 5 mins by gamma counting analysis; format: ADME, organism-based, Adipose tissue; conditions: in vivo; summary of the method: as §2
Nucleic Acid [18] = assay: Ratio of drug level in striatum to temporal region in cynomolgus monkey at 185 to 259 MBq, iv measured at 40 mins by micro PET image analysis; format: ADME, organism-based, Macaca fascicularis; conditions: in vivo; summary of the method: as §1
Blood [19] = assay: Biodistribution in Sprague-Dawley rat blood at 1.48 to 2.22 MBq, iv measured at 5 mins by gamma counting analysis; format: ADME, organism-based; conditions: in vivo; summary of the method: as §2
[20] = Metabolic stability in cynomolgus monkey plasma assessed as compound remaining at 185 to 259 MBq, iv measured at 2 mins by HPLC analysis; format: ADME, organism-based, Macaca fascicularis; conditions: read-out: Stability; summary of the method: as §3
Kidney [21] = assay: Biodistribution in Sprague-Dawley rat kidney at 1.48 to 2.22 MBq, iv measured at 5 mins by gamma counting analysis; format: ADME, organism-based; conditions: in vivo; summary of the method: as §2
Nucleic Acid [22] = assay: Ratio of drug level in striatum to white matter in cynomolgus monkey at 185 to 259 MBq, iv measured at 70 mins by micro PET image analysis; format: ADME, organism-based, Macaca fascicularis; conditions: in vivo; summary of the method: as §1
Nucleic Acid [23] = assay: Ratio of drug level in striatum to midbrain region in cynomolgus monkey at 185 to 259 MBq, iv measured at 40 mins by micro PET image analysis; format: ADME, organism-based, Macaca fascicularis, Brain; conditions: in vivo; summary of the method: as §1
Muscle tissue [24] = assay: Biodistribution in Sprague-Dawley rat muscle at 1.48 to 2.22 MBq, iv measured at 60 mins by gamma counting analysis; format: ADME, organism-based; conditions: in vivo, 1 h; summary of the method: as §2
Kidney [25] = assay: Biodistribution in Sprague-Dawley rat kidney at 1.48 to 2.22 MBq, iv measured at 60 mins by gamma counting analysis; format: ADME, organism-based; conditions: in vivo, 1 h; summary of the method: as §2
Bone [26] = assay: Biodistribution in Sprague-Dawley rat bone at 1.48 to 2.22 MBq, iv measured at 5 mins by gamma counting analysis; format: ADME, organism-based, Bone element; conditions: in vivo; summary of the method: as §2
Blood [27] = assay: Biodistribution in Sprague-Dawley rat blood at 1.48 to 2.22 MBq, iv measured at 60 mins by gamma counting analysis; format: ADME, organism-based; conditions: in vivo, 1 h; summary of the method: as §2
Muscle tissue [28] = assay: Biodistribution in Sprague-Dawley rat muscle at 1.48 to 2.22 MBq, iv measured at 30 mins by gamma counting analysis; format: ADME, organism-based; conditions: in vivo, 0.5 h; summary of the method: as §2
Putamen = assay: Drug uptake in cynomolgus monkey putamen at 185 to 259 MBq, iv measured over 180 mins by micro PET image analysis; format: ADME, organism-based, Macaca fascicularis; conditions: in vivo, 3 h
Summary of the method: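 Adult male cynomolgus macaques (~4–6 kg), three studies per tracer, fasted 12 h. Induction with ketamine 10 mg/kg plus glycopyrrolate 0.13 mg/kg i.m. Transmission scans of 10 min for positioning and 45 min for attenuation correction, then a 3 h dynamic microPET emission scan after venous injection of 185 - 259 MBq. ROI time-activity curves expressed as SUV (body weight and injected dose).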

SMILES: Cn1cc(-c2ccncc2)c(-c2ccc(OCc3nc4ccccc4cc3OCC[18F])cc2)n1
- Ratio (Nucleic Acid [1]): > 3
- Drug uptake (Bone [2]): 0.224 % ID/g
- remaining at 0.5 h [3]: 73%
- Drug uptake (Bone [4]): 0.144 % ID/g
- Ratio (Nucleic Acid [5]): > 5
- Ratio (Nucleic Acid [6]): > 5
- remaining at 1.5 h [7]: 45%
- Drug uptake (Rattus norvegicus [8]): 0.202 % ID/g
- Ratio (Nucleic Acid [9]): > 5
- Ratio (Nucleic Acid [10]): > 5
- Ratio (Nucleic Acid [11]): > 5
- Drug uptake (Blood [12]): 0.306 % ID/g
- Ratio (Nucleic Acid [13]): > 5
- Drug uptake (Liver): 4.24 % ID/g
- Ratio [14]: > 2
- Ratio (Nucleic Acid [15]): > 3
- Ratio (Nucleic Acid [16]): > 3
- Drug uptake (Rattus norvegicus [17]): 0.119 % ID/g
- Ratio (Nucleic Acid [18]): > 3
- Drug uptake (Blood [19]): 0.343 % ID/g
- remaining at 2 min [20]: 99%
- Drug uptake (Kidney [21]): 1.789 % ID/g
- Ratio (Nucleic Acid [22]): > 5
- Ratio (Nucleic Acid [23]): > 3
- Drug uptake (Muscle tissue [24]): 0.134 % ID/g
- Drug uptake (Kidney [25]): 0.841 % ID/g
- Drug uptake (Bone [26]): 0.182 % ID/g
- Drug uptake (Blood [27]): 0.287 % ID/g
- Drug uptake (Muscle tissue [28]): 0.156 % ID/g
- Drug uptake (Putamen): Active
